# What was measured:
# HeLa = assay: Cytotoxicity concentration in HeLa cells; assay type: cell-based; conditions: human
# Method in brief: (§1)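 HeLa monolayers were seeded at (1.0-1.3) × 10^5 cells/well, grown 24 h at 36 °C in 5% CO2 to 60–75% cover, then refed with maintenance medium (1-2% heat-inactivated FCS) containing two-fold serial compound dilutions made from a 200 μg/mL stock in Me2SO/medium, with final Me2SO ≤0.1%. Cells were challenged with 10-100 TCID50 virus, and CPE was read microscopically at 48 and 72 h. MIC50 was the lowest concentration giving ≥50% CPE reduction versus virus control. Cytotoxicity was the lowest concentration causing cell death, a growth change or a morphology change in uninfected cultures.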
# Coxsackievirus [1] = assay: Lowest concentration to reduce viral effect by 50% or more against coxsackie virus A21; assay type: functional; method in brief: as §1
# Enterovirus [2] = assay: Ratio of the MIC50 of 6-(4-Nitro-phenoxy)-nicotinonitrile compared to compound obtained in the same test for Rhinovirus (RV)-1A; assay type: functional
# Method in brief: (§2)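 Relative activity was calculated as the MIC50 of the positive control 5-cyano-2-(4-nitrophenoxy)pyridine divided by the MIC50 of the test compound. Both were measured in parallel in the same HeLa CPE test (48/72 h microscopic reading) against RV-1A, RV-2 or coxsackievirus A21.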
# Enterovirus [3] = assay: Ratio of the MIC50 of 6-(4-Nitro-phenoxy)-nicotinonitrile compared to compound obtained in the same test for Rhinovirus (RV)-2; assay type: functional; method in brief: as §2
# Enterovirus [4] = assay: Lowest concentration to reduce viral effect by 50% or more against Rhinovirus (RV)-2; assay type: functional; method in brief: as §1
# Enterovirus [5] = assay: Lowest concentration to reduce viral effect by 50% or more against Rhinovirus (RV)-1A; assay type: functional; method in brief: as §1
# Coxsackievirus [6] = assay: Ratio of the MIC50 of 6-(4-Nitro-phenoxy)-nicotinonitrile compared to compound obtained in the same test for coxsackie A21; assay type: functional; method in brief: as §2
# Enterovirus [7] = assay: Compound was evaluated for inhibition of rhinovirus RV-Hanks 75%; assay type: functional
# Enterovirus [8] = assay: Compound was evaluated for inhibition of rhinovirus RV-Hanks at a dose of 50 ug/mL by < 50%; assay type: functional
# Enterovirus [9] = assay: Compound was evaluated for inhibition of rhinovirus RV-Hanks at a dose of 50 ug/mL by <50%; assay type: functional
MIC50 (Coxsackievirus [1]),MIC50 (Enterovirus [4]),MIC50 (Enterovirus [5]),SMILES,Toxicity (HeLa),Relative activity (Enterovirus [2]),Relative activity (Enterovirus [3]),Relative activity (Coxsackievirus [6]),Inhibition (Enterovirus [7]),inhibition at 50 µg/mL (Enterovirus [8]),inhibition at 50 µg/mL (Enterovirus [9])
12 µM,24 µM,47 µM,N#Cc1cccnc1Oc1ccc(Cl)c(Cl)c1,> 189 µM,0.55,1.1,1.1,,,
8.1 µM,0.26 µM,0.52 µM,N#Cc1cc([N+](=O)[O-])ccc1Oc1cccc(Cl)c1Cl,> 65 µM,25,50,3.2,,,
9 µM,9 µM,4 µM,CSc1ccc(Oc2ccc(Cl)c(Cl)c2)nc1,87 µM,6.5,5.8,4.6,,,
12 µM,12 µM,24 µM,N#Cc1ccnc(Oc2ccc(Cl)c(Cl)c2)c1,> 189 µM,1.1,2.2,1.1,,,
54 µM,54 µM,54 µM,N#Cc1ccc(Oc2ccc(Cl)cc2)nc1,> 433 µM,1.9,2,0.48,,,
60 µM,30 µM,60 µM,Cc1ccc(Oc2ccc(C#N)cn2)cc1,476 µM,0.43,1.7,0.43,,,
2.3 µM,9.5 µM,9.5 µM,N#Cc1ccc(Oc2ccc(Cl)c(Cl)c2)cc1,24 µM,2.7,2.7,11.3,,,
0.88 µM,22 µM,4.6 µM,O=[N+]([O-])c1ccc(Oc2ccc(Cl)c(Cl)c2)cc1,352 µM,5.6,2.4,5.9,65%,30%,
4.1 µM,0.79 µM,0.79 µM,CS(=O)(=O)c1ccc(Oc2ccc(Cl)c(Cl)c2)cc1,158 µM,32.8,32.8,3.2,85%,10%,
2 µM,19 µM,5 µM,N#Cc1ccc(Oc2ccc(Cl)c(Cl)c2)nc1,377 µM,4.1,2.7,13,,,
16.2 µM,0.52 µM,3.9 µM,N#Cc1cc([N+](=O)[O-])ccc1Oc1c(Cl)cccc1Cl,> 65 µM,5.3,25,0.8,,,
2 µM,0.52 µM,0.26 µM,N#Cc1cc([N+](=O)[O-])ccc1Oc1cc(Cl)ccc1Cl,> 162 µM,50,25,13,,,

# Continued, compound first:
SMILES,MIC50 (Coxsackievirus [1]),MIC50 (Enterovirus [4]),MIC50 (Enterovirus [5]),Toxicity (HeLa),Relative activity (Enterovirus [2]),Relative activity (Enterovirus [3]),Relative activity (Coxsackievirus [6]),Inhibition (Enterovirus [7]),inhibition at 50 µg/mL (Enterovirus [8]),inhibition at 50 µg/mL (Enterovirus [9])
N#Cc1cc([N+](=O)[O-])ccc1Oc1cccc(C(F)(F)F)c1,3.9 µM,2 µM,8.1 µM,41 µM,1.6,25.9,5.3,,,
N#Cc1cc([N+](=O)[O-])ccc1Oc1ccccc1Br,0.41 µM,0.94 µM,1.6 µM,> 31 µM,12.9,11.1,3.3,,,
N#Cc1cc([N+](=O)[O-])ccc1Oc1cccc2ccccc12,10.8 µM,1.1 µM,4.3 µM,> 172 µM,6,11.8,1.2,,,
N#Cc1cc([N+](=O)[O-])ccc1Oc1ccccc1,2.7 µM,5.4 µM,5.4 µM,> 42 µM,3.8,3.8,0.96,,,
COc1ccc(Oc2ccc([N+](=O)[O-])cc2C#N)cc1,5.7 µM,11.6 µM,46.3 µM,93 µM,0.56,2.2,2.2,,,
N#Cc1cc([N+](=O)[O-])ccc1Oc1ccccc1Cl,5.7 µM,4.5 µM,4.5 µM,45 µM,4.6,4.6,2.38,,,
N#Cc1ccc(Oc2ccc([N+](=O)[O-])cc2C#N)cc1,18.9 µM,9.4 µM,9.4 µM,> 38 µM,2.2,1.1,0.33,,,
N#Cc1ccc(Oc2ccc([N+](=O)[O-])cc2)nc1,,,,,,,,85%,,8%
CS(=O)(=O)c1ccc(Oc2ccc(Br)cc2)cc1,7.6 µM,1 µM,1.9 µM,38 µM,9.8,19.7,2.5,,,
CS(=O)(=O)c1ccc(Oc2ccc(Cl)cc2)cc1,2.2 µM,4.4 µM,4.4 µM,44 µM,11.8,5.9,11.8,,,
N#Cc1cc([N+](=O)[O-])ccc1Oc1ccc(C(F)(F)F)cc1,2 µM,1 µM,10 µM,162 µM,1.3,13,13,,,
CC(=O)c1ccc(Oc2ccc([N+](=O)[O-])cc2C#N)cc1,3.5 µM,11.1 µM,22.2 µM,> 177 µM,0.59,1.2,0.68,,,
N#Cc1cc([N+](=O)[O-])ccc1Oc1ccc(Cl)cc1Cl,3.9 µM,0.52 µM,0.97 µM,> 324 µM,85.6,49.8,13.3,,,
COc1cccc(Oc2ccc([N+](=O)[O-])cc2C#N)c1,4.6 µM,9.3 µM,23 µM,> 185 µM,1.1,1.4,2.8,,,
N#Cc1cc([N+](=O)[O-])ccc1Oc1ccc(Br)cc1,7.8 µM,3.8 µM,3.8 µM,> 313 µM,6.8,6.8,3.3,,,
Cc1ccc(Oc2ccc(S(C)(=O)=O)cc2)cc1,25.4 µM,25.4 µM,50.8 µM,203 µM,0.51,1,1,,,
N#Cc1cc([N+](=O)[O-])ccc1Oc1cccc(Cl)c1,1.1 µM,0.58 µM,1.1 µM,> 91 µM,23.6,44.7,11.8,,,

# Source: ChEMBL document CHEMBL1123507, “Antipicornavirus activity of substituted phenoxybenzenes and phenoxypyridines” (J Med Chem, 1986)
